One may read the Kd as a measure of binding affinity in units of concentration.

B1: NELF-E aptamer (parent)
chain: CCCAACGACUGCCGAGCGAGAUUACGCUUGAGCGCCCCACUGAGGAUGCCCACGGGCGAUUGGGGCACGG

The variants in the data set derive from B1. Description: HiTS-RAP. Particulars: with NELF-E (Drosophila). An outline of the steps:
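Kd came from weighted Hill fits to the first binding curve, with intensities normalised to sequencing intensity and averaged per sequence, keeping only fits whose variance was below 1,000,000. That curve was imaged on an Illumina GAIIx flowcell, where sequenced aptamer DNA templates with a T7 promoter and ter site had been transcribed in situ by T7 RNA polymerase and halted by GST-Tus (30 minutes, 37°C). Before each image, clusters equilibrated for 30 minutes at room temperature with NELF-E-mOrange at 0.064 to 1000 nM in HEPES binding buffer.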
As to CCCAACGACUGCCGAGCGAGAUUACGCUUGAGCUGCCCACUGAGGAUGCCCACGGGCGAUUGGGGCACGG [G34U C35G], the Kd amounted to 4.52 nM.

On to CCCAACGACUGCCGAGCGAGAUUACGCUUGAGCGCCCCUCUGAGGAUGCCCACGGGCGAUAGGGGCACGG [A39U U61A], for which the Kd turned out to be 17.4 nM.

On to CCCAACGACUGCCGAGCGAGAUUACGCUUGAGCGCCCCGCGGAGGAUGCCCACGGGCGAUUGGGGCACGG [A39G U41G], for which the Kd worked out at 6.74 nM.

As for CCCAACGACUGCCGAGCGAGAUUACGCUUGAGGUCCCCACUGAGGAUGCCCACGGGCGAUUGGGGCACGG [C33G G34U], the Kd turned out to be 5.51 nM.

Consider CCCAACGACUGCCGAGCGAGAUUACGCUUGAGCGCCCCGCUGAGGAUGCCCACGGGCGAUUGAGGCACGG [A39G G63A], for which the Kd was found to be 87.1 nM.

CCCAACGACUGCCGAGCGAGAUUACGCUUGAGCGCCACACGGAGGAUGCCCACGGGCGAUUGGGGCACGG [C37A U41G]: the Kd was found to be 15.9 nM.

Regarding CCCAACGACUGCCGAGCGAGAUUACGCUUGAGCGCCCCACAGAGGAUGCCCACGGGCGAUUGGGGCUCGG [U41A A67U], the Kd was 59.4 nM.

For the variant CCCAACGACUGCCGAGCGAGAUUACGCUUGAGGGCCCCACGGAGGAUGCCCACGGGCGAUUGGGGCACGG [C33G U41G], the Kd was determined as 7.38 nM.

For the variant CCCAACGACUGCCGAGCGAGAUUACGCUUGAGCGCCCCGCUGAGGAUGCCCACGGGCGAUCGGGGCACGG [A39G U61C], the Kd is 8.88 nM.

For the variant CCCAACGACUGCCGAGCGAGAUUACGCUUGAGCGCCACACUGAGGAUGCCCACGGGCGAUUGGGGCACGG [C37A], the Kd turned out to be 13.7 nM.

As for CCCAACGACUGCCGAGCGAGAUUACGCUUGAGCGCCUCACUGAGGAUGCCCACGGGCGAUUGGGGCACGG [C37U], the Kd is 11.1 nM.

For the variant CCCAACGACUGCCGAGCGAGAUUACGCUUGAGCGCCGCACUGAGGAUGCCCACGGGCGAUUGGGGCACGG [C37G], the Kd came out at 5.85 nM.

For the variant CCCAACGACUGCCGAGCGAGAUUACGCUUGAGCGCCUCACGGAGGAUGCCCACGGGCGAUUGGGGCACGG [C37U U41G], the Kd was 16.1 nM.

As for CCCAACGACUGCCGAGCGAGAUUACGCUUGAGCGCCCCACGGAGGAUGCCCACGGGCGAUUGGGGCUCGG [U41G A67U], the Kd came out at 7 nM.

For the variant CCCAACGACUGCCGAGCGAGAUUACGCUUGAGCGCCCCACGGAGGAUGCCCACGGGCGAUUGGGGCGCGG [U41G A67G], the Kd worked out at 6.35 nM.

On to CCCAACGACUGCCGAGCGAGAUUACGCUUGAGCGCCCCACGGAGGAUGCCCUCGGGCGAUUGGGGCACGG [U41G A52U], for which the Kd amounted to 16.4 nM.

In the case of CCCAACGACUGCCGAGCGAGAUUACGCUUGAGCGCCCCACGGAGGAUGCCCGCGGGCGAUUGGGGCACGG [U41G A52G], the Kd is 4.52 nM.

Consider CCCAACGACUGCCGAGCGAGAUUACGCUUGAGCGCCCCAAUGAGGAUGCCCACGGGCGAUUGGGGCACGG [C40A], for which the Kd was found to be 71.3 nM.

Regarding CCCAACGACUGCCGAGCGAGAUUACGCUUGAGCGCCCCAUUGAGGAUGCCCACGGGCGAUUGGGGCACGG [C40U], the Kd worked out at 56.6 nM.

With CCCAACGACUGCCGAGCGAGAUUACGCUUGAGCGCCCCAGUGAGGAUGCCCACGGGCGAUUGGGGCACGG [C40G], the Kd was determined as 5.55 nM.

On to CCCAACGACUGCCGAGCGAGAUUACGCUUGAGCGCCCCACGGAGGUUGCCCACGGGCGAUUGGGGCACGG [U41G A46U], for which the Kd was 62.9 nM.

Turning to CCCAACGACUGCCGAGCGAGAUUACGCUUGAGCGCCCCACGGAGGGUGCCCACGGGCGAUUGGGGCACGG [U41G A46G], the dissociation constant (Kd) came to 26.2 nM.

For the variant CCCAACGACUGCCGAGCGAGAUUACGCUUGAGCGCCCCGCUGAGGAUGCCCACGGGUGAUUGGGGCACGG [A39G C57U], the Kd was 9.77 nM.

Consider CCCAACGACUGCCGAGCGAGAUUACGCUUGAGCGCCCCUCUGAGGAUGCCCACGGGCGAUUGGGGCUCGG [A39U A67U], for which the Kd amounted to 55 nM.

In the case of CCCAACGACUGCCGAGCGAGAUUACGCUUGAGCGCCCCUCUGAGGAUGCCCACGGGCGAUUGGGGCGCGG [A39U A67G], the Kd worked out at 27.3 nM.

CCCAACGACUGCCGAGCGAGAUUACGCUUGAGCGCUCCACUGAGGAUGCCCACGGGCGAUUGGGGCACGG [C36U]: the Kd is 6.29 nM.

Consider CCCAACGACUGCCGAGCGAGAUUACGCUUGAGCGCACCACUGAGGAUGCCCACGGGCGAUUGGGGCACGG [C36A], for which the Kd turned out to be 8.24 nM.

For CCCAACGACUGCCGAGCGAGAUUACGCUUGAGCGCGCCACUGAGGAUGCCCACGGGCGAUUGGGGCACGG [C36G], the Kd is 6 nM.

As for CCCAACGACUGCCGAGCGAGAUUACGCUUGAGCGUCCCACUGAGGAUGCCCACGGGCGAUUGGGGCACGG [C35U], the Kd stood at 13 nM.

As to CCCAACGACUGCCGAGCGAGAUUACGCUUGAGCGGCCCACUGAGGAUGCCCACGGGCGAUUGGGGCACGG [C35G], the Kd turned out to be 6.51 nM.

Regarding CCCAACGACUGCCGAGCGAGAUUACGCUUGAGCGACCCACUGAGGAUGCCCACGGGCGAUUGGGGCACGG [C35A], the Kd was found to be 6.56 nM.

Regarding CCCAACGACUGCCGAGCGAGAUUACGCUUGAGCGCCCUACGGAGGAUGCCCACGGGCGAUUGGGGCACGG [C38U U41G], the Kd came out at 7.77 nM.

CCCAACGACUGCCGAGCGAGAUUACGCUUGAGCUCCCCACUGAGGAUGCCCACGGGCGAUUGGGGCACGG [G34U]: the Kd came out at 5.56 nM.

On to CCCAACGACUGCCGAGCGAGAUUACGCUUGAGCCCCCCACUGAGGAUGCCCACGGGCGAUUGGGGCACGG [G34C], for which the Kd was 9.79 nM.

For CCCAACGACUGCCGAGCGAGAUUACGCUUGAGCACCCCACUGAGGAUGCCCACGGGCGAUUGGGGCACGG [G34A], the Kd was determined as 6.53 nM.

As to CCCAACGACUGCCGAGCGAGAUUACGCUUGAGCACCCCACGGAGGAUGCCCACGGGCGAUUGGGGCACGG [G34A U41G], the Kd turned out to be 7.5 nM.

Regarding CCCAACGACUGCCGAGCGAGAUUACGCUUGAGCGCCCCUCUGAGGAUACCCACGGGCGAUUGGGGCACGG [A39U G48A], the Kd turned out to be 49 nM.

In the case of CCCAACGACUGCCGAGCGAGAUUACGCUUGAGCACCCCACUGAGGAUGCCCACGGGCGAUUGGGGCUCGG [G34A A67U], the Kd was 16.8 nM.
